The record followed here is ChEMBL document CHEMBL4266061, “Discovery of 4-Azaindole Inhibitors of TGFβRI as Immuno-oncology Agents” (ACS Med Chem Lett, 2018).

The structures appear in SMILES notation. Where only a bound is given, the exact number is not on record here.

A short description of data set [1]: Metabolic stability in mouse liver microsomes assessed as parent compound remaining. The format is ADME, microsome. For orientation: Microsomes from liver hold many membrane-bound enzymes, among them those of drug oxidation.
Data set [2] relates to Mus musculus. The data set is described as follows: Toxicity in C57/BL6 mouse xenografted with mouse MC38 cells assessed as body weight loss at 25 to 50 mg/kg, po qd for 28 days measured twice weekly. The format is organism-based. To be noted: in vivo, 672 h. In outline:
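Nine C57/BL6 mice per group were injected subcutaneously with 1 × 10^6 MC38 cells. Tumors were measured on day 6, then mice were randomized. Compound was given orally every day for 28 days, alone or with anti-PD-1 antibody (IP every 4 days, three doses). Tumor volumes were measured twice weekly, and body weight loss (>5%) was monitored.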

Data set [3] can be described thus: Fraction unbound in human plasma. The format is ADME, cell-free.
Data set [4] can be described thus: Cmax in Balb/C mouse at 10 mg/kg, po qd. The format is ADME, organism-based. Details: dose 10 mg/kg, route oral. To be noted: in vivo. In outline: (§1)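 Compound given orally to mice. Plasma levels were followed over time, and Cmax, Tmax and AUC0–24 were taken from the plasma concentration–time profile.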
Data set [5] in a line: Metabolic stability in human liver microsomes assessed as parent compound remaining. The format is ADME, microsome.
A short description of data set [6]: Metabolic stability in rat liver microsomes assessed as parent compound remaining. Format: ADME, microsome.
Data set [7] can be described thus: Tmax in Balb/C mouse at 10 mg/kg, po qd. Format: ADME, organism-based. To be noted: in vivo. In outline: as §1
The nature of data set [8]: Fraction unbound in mouse plasma. Format: ADME, cell-free.
Data set [9] can be described thus: AUC (0 to 24 hrs) in Balb/C mouse at 10 mg/kg, po qd. Format: ADME, organism-based. Details: time < 24 hr, dose 10 mg/kg, route oral. To be noted: in vivo. In outline: as §1
Data set [10] can be described thus: Fraction unbound in rat plasma. The format is ADME, cell-free.
Data set [11] can be described thus: Tmax in Balb/C mouse at 50 mg/kg, po bid. Format: ADME, organism-based. To be noted: in vivo. In outline:
as §1

The nature of data set [12]: AUC (0 to 24 hrs) in Balb/C mouse at 50 mg/kg, po bid. To be noted: in vivo. Details: time < 24 hr, dose 50 mg/kg, route oral. Format: ADME, organism-based. The method in brief:
as §1

Data set [13] can be described thus: Cmax in Balb/C mouse at 50 mg/kg, po bid. Format: ADME, organism-based. Also noted: dose 50 mg/kg, route oral. To be noted: in vivo. The method in brief: as §1

What is called fraction unbound is free concentration divided by total concentration. Low readings indicate extensive binding, high ones weak binding. The term Cmax denotes the maximum level reached in the sampled fluid or tissue. A word on the Tmax: it is the time from dosing to the highest level. As usually defined, the AUC is the area under the concentration-time curve, a measure of exposure. A higher AUC goes with high exposure.

Regarding `[2H]C([2H])([2H])Oc1ccc(-c2c(-c3ccnc(NC(C)=O)c3)[nH]c3cccnc23)nc1`, the Stability in data set [1] is given as 74%; in data set [5], 96%; in data set [6], 89%. In [2], the Activity was less than 5%. The values for the fraction unbound in [3], in [8] and in [10] were 0.24, 0.12 and 0.25, respectively. This compound came in with a Cmax in data set [4] of 5.3 µM. For the same compound, the Tmax in [7] amounted to 1 h. In [9], this compound came in with an AUC at 24 h of 19.5 µM·h.
For `CC(=O)Nc1cc(-c2[nH]c3cccnc3c2-c2cccc(C(F)F)n2)ccn1`, the Tmax in data set [11] was 1 h. The Stability in data set [1] is on record as 66%; in data set [5], 60%; in data set [6], 85%. Further, the figures for the fraction unbound in [3], in data set [8] and in data set [10] were 0.09, 0.05 and 0.18, respectively. In addition, the AUC at 24 h in [12] was found to be 14.1 µM·h. In addition, the peak level in [13] (Cmax) was 7.4 µM.
